# In ChEMBL document CHEMBL3272210, “Effect of the solvent-dependent conformational system of hydroxyureas on predicted vs. observed log P” (J Med Chem, 1977):
# Tests used:
# Rattus norvegicus [1] = species on record: Rattus norvegicus; experiment: Inhibition of rat hepatoma ribonucleotide reductase using ATP and Me2SO solvent
# How it was run: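 Rat Novikoff ascites hepatoma reductase, partially purified, assayed in 8.3 mM phosphate pH 7, 2.1 mM ATP, 4.2 mM MgAc2, 0.04 mM ferrous ammonium sulfate, 6.3 mM DTT, 1.0 μM thioredoxin, 0.17 mM 32P-CDP. Inhibitor is predissolved in DMSO and diluted to 1% DMSO final, then added on ice before enzyme, followed by 30 min at 37 °C. Dowex-50 readout. ID50 extrapolated from four concentrations tested in duplicate.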
# Rattus norvegicus [2] = species on record: Rattus norvegicus; experiment: Inhibition of rat hepatoma ribonucleotide reductase using ATP relative to hydroxyurea
# How it was run: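 Same 32P-CDP reduction assay, 30 min, 37 °C, ATP 2.1 mM, aqueous inhibitor. Each determination includes hydroxyurea as positive control. ID50 (four levels, two trials each) is divided relative to that run's hydroxyurea ID50, and ratios are averaged across determinations.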
# [3] = Octanol-water partition coefficient, log P of the compound after 72 hrs; format: physicochemical
# How it was run: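 Known amounts (100 mg, 500 mg, 1.0 g) are shaken in equal volumes of 1-octanol and water pH 7.4 for 72 h, the optimal time. The aqueous layer is lyophilized, and the recovered compound is weighed and purity-checked. Values were cross-checked by colorimetry or UV for some compounds.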
# L1210 = experiment: Antitumor activity against mouse L1210 cells xenografted in host assessed as growth inhibition treated ip for 9 days; format: functional
# Rattus norvegicus [4] = species on record: Rattus norvegicus; experiment: Inhibition of rat hepatoma ribonucleotide reductase using ATP and Me2SO solvent relative to hydroxyurea
# Rattus norvegicus [5] = species on record: Rattus norvegicus; experiment: Inhibition of rat hepatoma ribonucleotide reductase using ATP
# How it was run: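 Partially purified rat Novikoff ascites hepatoma reductase (~0.2 mg) in pH 7 phosphate (8.3 mM) with 2.1 mM ATP, 4.2 mM MgAc2, Fe2+ (0.04 mM), 6.3 mM DTT, 1.0 μM rat thioredoxin and 0.17 mM 32P-CDP. Aqueous inhibitor is present before enzyme is added on ice, then 37 °C for 30 min. Perchloric acid stop, Dowex-50 product separation. Four concentrations, duplicate trials, ID50 by graphing/extrapolation.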
ID50 (Rattus norvegicus [1]) [µM],Ratio (Rattus norvegicus [2]),logP at 72 h [3],Ratio (Rattus norvegicus [4]),ID50 (Rattus norvegicus [5]) [µM],Structure (SMILES),T/C (L1210) [%]
400,9.5,0.5,,,CC(C)(C)NC(=O)NO,
340,3.8,0.22,3.8,340,CCCNC(=O)NO,146
,1.5,-0.1,,170,CCN(O)C(N)=O,168
,,-0.76,,,CCNC(=O)NO,137
,,1.39,,,O=C(NO)Nc1ccc(Cl)cc1,
,0.9,-0.46,,100,CN(O)C(N)=O,162
,19,0.2,,800,CC(C)NC(=O)NO,<125
,,0.41,,,O=C(NO)Nc1ccccc1,
750,6.8,0.32,,,CCCCNC(=O)NO,
,1,-1.27,,110,NC(=O)NO [HYDROXYUREA],291
